Measurements published in paper PMC6852796 (Asian Pacific Journal of Cancer Prevention : APJCP, 2019).
Where “and” joins values, the source holds several entries; their conditions need not be identical. Identical values can stand only once.

Legend:
[1] = NOS related cytotoxicity, SRB viability of RAW 264.7; format: cell-based, murine; settings: mouse, RAW 264.7 macrophages
Outline: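 RAW 264.7 macrophages were maintained in high-glucose DMEM with 10% FBS and penicillin/streptomycin/[…] at 37 °C in humidified 5% CO2. The test compound's effect on their viability was measured by sulforhodamine B colorimetric staining, run alongside the LPS-stimulated nitrite assay.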

[2] = Selective cytotoxicity SRB assay, periodontal fibroblasts; format: cell-based; settings: human, primary periodontal ligament fibroblasts (PDL), noncancerous
Outline: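 Primary human periodontal fibroblasts served as a noncancerous counter-screen for selective cytotoxicity. […] Assays were run in triplicate and reported as mean ± SD (n=3).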

[3] = tested on: LPS-induced nitric oxide production in RAW 264.7 macrophages; test: Anti-inflammatory; format: cell-based, murine; settings: Mus musculus, RAW264.7, 24 h, read-out: NOS-IC50 value
Outline: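 Cells (2 x 10^5/well) were exposed to test compound (5-200 μg/mL) plus LPS 10 μg/mL for 24 h. Medium was mixed 1:1 with Griess reagent (1% sulfanilamide in 5% phosphoric acid; 0.1% naphthylethylenediamine-HCl) for 10 min at RT. A550 was read and nitrite taken from a sodium nitrite standard curve.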

[4] = target: T1, Crude porcine PL type II (pancreatic lipase) (Sus scrofa, UniProt P00591); test: In vitro PL activity spectrophotometric assay; format: biochemical; settings: PL-IC50 value, p-NPB substrate, 37 °C
T1 sequence (P00591 1-450): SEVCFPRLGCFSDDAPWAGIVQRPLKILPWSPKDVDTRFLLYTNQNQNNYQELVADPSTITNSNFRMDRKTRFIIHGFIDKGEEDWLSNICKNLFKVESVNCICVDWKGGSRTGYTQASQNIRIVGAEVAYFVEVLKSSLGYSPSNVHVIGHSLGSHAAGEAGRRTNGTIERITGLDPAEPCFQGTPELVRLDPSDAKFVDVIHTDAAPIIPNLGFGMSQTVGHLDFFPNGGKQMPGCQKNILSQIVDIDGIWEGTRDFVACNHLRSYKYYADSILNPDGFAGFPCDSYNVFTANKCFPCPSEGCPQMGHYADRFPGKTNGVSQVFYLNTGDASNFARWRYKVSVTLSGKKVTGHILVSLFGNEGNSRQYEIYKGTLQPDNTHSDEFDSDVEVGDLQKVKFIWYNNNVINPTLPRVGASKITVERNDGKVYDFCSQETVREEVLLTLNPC

[5] = Glycation related cytotoxicity: test compound only, no MGO; format: cell-based, murine; settings: mouse, RAW 264.7 macrophages
[6] = tested on: Methylglyoxal induced cytotoxicity in RAW264.7 murine macrophages; test: Antiglycation determination via methylglyoxal induced cytotoxicity; format: cell-based; settings: RAW264.7, MGO 300 µM, 48 hr, SRB
[7] = tested on: RAW 264.7 murine macrophages; test: Glycation related cytotoxicity: test compound only, no MGO; format: cell-based; settings: RAW264.7, in absence of MGO, 48 hr, SRB

| IC50 [3] | IC50 [4] | SMILES | IC50 at 24 h [1] | IC50 at 72 h [2] | IC50 at 48 h [5] | Glycation-IC50 value [6] | IC50 ([6]; read-out: Glycation-IC50 value) [µM] | Glycation related Cytotox.-IC50 value [7] | IC50 ([7]; read-out: Glycation related Cytotox.-IC50 value) [µM] |
| --- | --- | --- | --- | --- | --- | --- | --- | --- | --- |
| 98.8 µM and 41.5 µg/mL | 88.6 µM and 88.7 µM | CCCCc1ccc(-n2nnc3c4c(cc(F)c32)c(=O)c(C(=O)O)cn4C2CC2)cc1 [5b, 3-(4-butyl-phenyl)-9-cyclopropyl-4-fluoro-6-oxo-6,9-dihydro-3H-[1,2,3]triazolo[4,5-h]quinoline-7-carboxylic acid] | > 200 µg/mL | 42.5 µM and 17.9 µg/mL | 161 µM and 67.7 µg/mL |  |  |  |  |
| 51.5 µM and 20.2 µg/mL | 95.5 µM and 95.6 µM | CCc1ccc(-n2nnc3c4c(cc(F)c32)c(=O)c(C(=O)O)cn4C2CC2)cc1 [5a, 9-cyclopropyl-3-(4-ethyl-phenyl)-4-fluoro-6-oxo-6,9-dihydro-3H-[1,2,3]triazolo[4,5-h]quinoline-7-carboxylic acid] | > 200 µg/mL | 155 µM and 60.8 µg/mL | 84.1 µM and 33 µg/mL |  |  |  |  |

The remaining lines, values behind:

| SMILES | IC50 [3] | IC50 [4] | IC50 at 24 h [1] | IC50 at 72 h [2] | IC50 at 48 h [5] | Glycation-IC50 value [6] | IC50 ([6]; read-out: Glycation-IC50 value) [µM] | Glycation related Cytotox.-IC50 value [7] | IC50 ([7]; read-out: Glycation related Cytotox.-IC50 value) [µM] |
| --- | --- | --- | --- | --- | --- | --- | --- | --- | --- |
| N=C(N)NN [Aminogaunidine, Aminoguanidine, reference compound] |  |  |  |  |  | (0.34±0.0 µg/mL) | 3.1 ± 0.35 | (596.62±148.8 µg/mL ) | 5390 ± 1350 |
| COc1ccc2c(c1)c(CC(=O)O)c(C)n2C(=O)c1ccc(Cl)cc1 [Indomethacin, reference compound] | 212 µM and 75.9 µg/mL |  | > 200 µg/mL |  |  |  |  |  |  |
| CCCCc1ccc(Nc2c(F)cc3c(=O)c(C(=O)O)cn(C4CC4)c3c2N)cc1 [4b, 8-amino-7-(4-butyl-phenylamino)-1-cyclopropyl-6-fluoro-4-oxo-1,4-dihydro-quinoline-3-carboxylic acid] | 29.8 µM and 12.2 µg/mL | 74.7 µM and 69.6 µM | > 200 µg/mL | 407 µM and 167 µg/mL | 8.51 µM and 3.5 µg/mL |  |  |  |  |
| CCCCc1ccc(Nc2c(F)cc3c(=O)c(C(=O)O)cn(C4CC4)c3c2[N+](=O)[O-])cc1 [3b, 7-(4-butyl-phenylamino)-1-cyclopropyl-6-fluoro-8-nitro-4-oxo-1,4-dihydro-quinoline-3-carboxylic acid] | 10.5 µg/mL and 23.8 µM | 23.1 µM and 23.2 µM | 144 µg/mL and 327 µM | 416 µM and 183 µg/mL |  |  |  |  |  |
| CCc1ccc(Nc2c(F)cc3c(=O)c(C(=O)O)cn(C4CC4)c3c2N)cc1 [4a, 8-amino-1-cyclopropyl-7-(4-ethyl-phenylamino)-6-fluoro-4-oxo-1,4-dihydro-quinoline-3-carboxylic acid] | 60 µM and 22.9 µg/mL | 22.3 µM and 23.9 µM | > 200 µg/mL | 37.1 µM and 14.2 µg/mL | 3.05 µM and 1.2 µg/mL |  |  |  |  |
| CCc1ccc(Nc2c(F)cc3c(=O)c(C(=O)O)cn(C4CC4)c3c2[N+](=O)[O-])cc1 [3a, 1-cyclopropyl-7-(4-ethyl-phenylamino)-6-fluoro-8-nitro-4-oxo-1,4-dihydro-quinoline-3-carboxylic acid] | 309 µM and 127 µg/mL | 21.6 µM | > 200 µg/mL | 437 µM and 180 µg/mL | 437 µM and 180 µg/mL |  |  |  |  |
